Measured values as given in the M2OR odorant receptor database.
Numbering of substitutions follows the chain as printed.

Experiments:
Conditions in all cases: stereoisomer not certain
OR4S2 (Homo sapiens) = target: T1, OR4S2 (Homo sapiens) (UniProt Q8NH73)
T1 sequence (whole entry): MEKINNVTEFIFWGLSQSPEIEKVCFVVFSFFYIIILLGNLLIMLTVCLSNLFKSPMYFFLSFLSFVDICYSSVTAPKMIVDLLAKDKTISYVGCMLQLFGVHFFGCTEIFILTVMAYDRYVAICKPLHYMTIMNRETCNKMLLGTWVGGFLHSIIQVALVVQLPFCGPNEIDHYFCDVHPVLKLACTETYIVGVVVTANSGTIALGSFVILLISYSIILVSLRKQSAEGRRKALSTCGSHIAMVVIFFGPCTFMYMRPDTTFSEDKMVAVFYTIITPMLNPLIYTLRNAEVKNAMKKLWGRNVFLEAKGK
How it was run: (§1)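 Assay methods differ from source to source, frequently being transient luciferase assays in mammalian cell lines. For each receptor–molecule pair, the label responsive (active) applies when the original authors judged the measured signal statistically different from baseline, and non-responsive (inactive) applies otherwise.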

OR4X1 (Homo sapiens) = target: T2, OR4X1 (Homo sapiens) (UniProt Q8NH49)
T2 sequence (whole entry): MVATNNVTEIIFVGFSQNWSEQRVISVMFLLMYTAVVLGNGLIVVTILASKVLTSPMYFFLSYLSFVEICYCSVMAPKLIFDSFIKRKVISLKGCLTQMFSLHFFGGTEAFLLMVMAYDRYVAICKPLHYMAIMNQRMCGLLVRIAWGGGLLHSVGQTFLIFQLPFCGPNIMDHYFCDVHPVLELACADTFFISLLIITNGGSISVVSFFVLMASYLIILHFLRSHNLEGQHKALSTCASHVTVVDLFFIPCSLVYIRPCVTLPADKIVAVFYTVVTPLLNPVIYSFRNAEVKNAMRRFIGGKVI
How it was run: as §1

OR4X2 (Homo sapiens) = target: T3, OR4X2 (Homo sapiens) (UniProt Q8NGF9)
T3 sequence (whole entry): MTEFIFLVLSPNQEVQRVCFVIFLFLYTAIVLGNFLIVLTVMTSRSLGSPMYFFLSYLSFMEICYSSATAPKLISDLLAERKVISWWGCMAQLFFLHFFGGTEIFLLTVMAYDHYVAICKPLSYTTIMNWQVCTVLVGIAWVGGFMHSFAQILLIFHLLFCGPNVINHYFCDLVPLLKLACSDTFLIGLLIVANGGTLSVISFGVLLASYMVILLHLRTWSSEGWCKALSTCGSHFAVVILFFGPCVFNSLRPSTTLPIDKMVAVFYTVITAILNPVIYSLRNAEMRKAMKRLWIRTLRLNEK
How it was run: as §1

OR51A2 (Homo sapiens) = target: T4, OR51A2 (Homo sapiens) (UniProt Q8NGJ7)
T4 sequence (whole entry): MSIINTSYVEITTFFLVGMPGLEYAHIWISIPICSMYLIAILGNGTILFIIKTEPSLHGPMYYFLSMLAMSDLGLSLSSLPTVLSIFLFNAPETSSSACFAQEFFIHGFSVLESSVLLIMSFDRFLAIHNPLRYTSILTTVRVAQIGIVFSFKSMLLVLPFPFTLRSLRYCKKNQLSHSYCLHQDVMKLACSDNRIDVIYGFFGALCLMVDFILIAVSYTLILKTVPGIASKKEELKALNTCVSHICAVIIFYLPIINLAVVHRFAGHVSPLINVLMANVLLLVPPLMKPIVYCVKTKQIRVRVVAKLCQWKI
How it was run: as §1

OR51A4 (Homo sapiens) = target: T5, OR51A4 (Homo sapiens) (UniProt Q8NGJ6)
T5 sequence (whole entry): T4 sequence (whole entry) with G59E, T94I, S97N, S167N, P227L, E235Q, G267R, M288T, K289N, W311R
How it was run: as §1

OR51A7 (Homo sapiens) = target: T6, OR51A7 (Homo sapiens) (UniProt Q8NH64)
T6 sequence (whole entry): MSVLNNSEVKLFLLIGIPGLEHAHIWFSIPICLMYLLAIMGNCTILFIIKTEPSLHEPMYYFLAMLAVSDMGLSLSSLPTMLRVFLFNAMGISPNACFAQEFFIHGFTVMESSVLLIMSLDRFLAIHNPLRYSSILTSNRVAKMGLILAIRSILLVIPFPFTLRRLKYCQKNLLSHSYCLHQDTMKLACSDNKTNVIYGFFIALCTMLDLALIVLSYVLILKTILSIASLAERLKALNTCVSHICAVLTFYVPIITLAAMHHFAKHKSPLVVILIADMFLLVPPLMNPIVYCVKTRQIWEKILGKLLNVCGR
How it was run: as §1

OR51B2 (Homo sapiens) = target: T7, OR51B2 (Homo sapiens) (UniProt Q9Y5P1)
T7 sequence (whole entry): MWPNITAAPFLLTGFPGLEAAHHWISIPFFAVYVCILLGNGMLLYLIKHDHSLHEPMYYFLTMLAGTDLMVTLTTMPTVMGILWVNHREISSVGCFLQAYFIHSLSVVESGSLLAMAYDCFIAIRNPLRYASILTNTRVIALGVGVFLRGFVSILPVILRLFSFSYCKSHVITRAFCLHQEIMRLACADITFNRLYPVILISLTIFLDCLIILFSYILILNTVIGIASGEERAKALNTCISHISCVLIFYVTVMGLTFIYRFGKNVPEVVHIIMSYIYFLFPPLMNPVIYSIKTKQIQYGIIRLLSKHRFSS
How it was run: as §1

OR51B4 (Homo sapiens) = target: T8, OR51B4 (Homo sapiens) (UniProt Q9Y5P0)
T8 sequence (whole entry): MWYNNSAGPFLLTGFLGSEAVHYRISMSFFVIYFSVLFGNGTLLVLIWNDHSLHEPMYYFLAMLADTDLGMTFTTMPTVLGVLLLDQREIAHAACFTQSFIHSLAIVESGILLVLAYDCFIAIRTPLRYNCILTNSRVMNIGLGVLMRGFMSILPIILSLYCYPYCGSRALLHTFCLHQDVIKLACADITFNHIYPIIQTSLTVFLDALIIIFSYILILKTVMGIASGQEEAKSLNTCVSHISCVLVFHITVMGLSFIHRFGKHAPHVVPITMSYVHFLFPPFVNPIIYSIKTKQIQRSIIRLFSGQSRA
How it was run: as §1

OR51B5 (Homo sapiens) = target: T9, OR51B5 (Homo sapiens) (UniProt Q9H339)
T9 sequence (whole entry): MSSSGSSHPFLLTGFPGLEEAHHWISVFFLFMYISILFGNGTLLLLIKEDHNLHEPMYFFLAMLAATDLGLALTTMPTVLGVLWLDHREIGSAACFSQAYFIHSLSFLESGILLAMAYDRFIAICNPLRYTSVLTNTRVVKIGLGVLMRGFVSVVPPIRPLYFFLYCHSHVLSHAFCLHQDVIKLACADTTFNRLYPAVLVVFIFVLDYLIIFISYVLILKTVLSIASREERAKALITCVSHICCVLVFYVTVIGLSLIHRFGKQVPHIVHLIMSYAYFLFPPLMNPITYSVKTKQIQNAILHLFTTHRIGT
How it was run: as §1

OR51B6 (Homo sapiens) = target: T10, OR51B6 (Homo sapiens) (UniProt Q9H340)
T10 sequence (whole entry): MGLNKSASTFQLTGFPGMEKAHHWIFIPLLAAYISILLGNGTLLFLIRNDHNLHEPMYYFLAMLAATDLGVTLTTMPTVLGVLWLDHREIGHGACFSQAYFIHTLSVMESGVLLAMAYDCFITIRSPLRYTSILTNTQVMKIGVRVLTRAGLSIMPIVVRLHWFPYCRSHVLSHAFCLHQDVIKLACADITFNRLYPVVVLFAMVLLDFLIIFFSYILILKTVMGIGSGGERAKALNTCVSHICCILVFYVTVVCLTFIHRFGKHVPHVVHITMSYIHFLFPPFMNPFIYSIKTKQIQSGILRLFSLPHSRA
How it was run: as §1

OR51D1 (Homo sapiens) = target: T11, OR51D1 (Homo sapiens) (UniProt Q8NGF3)
T11 sequence (whole entry): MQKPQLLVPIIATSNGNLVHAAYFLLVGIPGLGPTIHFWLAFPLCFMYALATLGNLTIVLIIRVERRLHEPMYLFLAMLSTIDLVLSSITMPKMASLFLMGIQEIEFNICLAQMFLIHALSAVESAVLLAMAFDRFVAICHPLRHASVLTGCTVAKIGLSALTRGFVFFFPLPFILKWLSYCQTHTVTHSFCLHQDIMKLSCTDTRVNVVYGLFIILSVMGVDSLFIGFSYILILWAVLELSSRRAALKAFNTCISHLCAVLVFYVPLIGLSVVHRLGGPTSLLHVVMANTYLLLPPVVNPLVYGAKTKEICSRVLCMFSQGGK
How it was run: as §1

OR51E1 (Homo sapiens) = target: T12, OR51E1 (Homo sapiens) (UniProt Q8TCB6)
T12 sequence (whole entry): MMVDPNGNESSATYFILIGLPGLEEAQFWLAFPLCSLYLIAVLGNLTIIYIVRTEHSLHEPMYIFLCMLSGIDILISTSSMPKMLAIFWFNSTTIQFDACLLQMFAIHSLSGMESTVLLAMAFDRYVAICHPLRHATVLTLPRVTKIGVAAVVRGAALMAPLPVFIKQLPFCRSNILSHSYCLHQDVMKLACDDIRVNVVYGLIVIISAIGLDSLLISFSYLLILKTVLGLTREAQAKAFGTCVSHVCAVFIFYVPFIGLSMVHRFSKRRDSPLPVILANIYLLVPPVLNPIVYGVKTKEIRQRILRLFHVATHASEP
How it was run: as §1

OR51E2 (Homo sapiens) = target: T13, OR51E2 (Homo sapiens) (UniProt Q9H255)
T13 sequence (whole entry): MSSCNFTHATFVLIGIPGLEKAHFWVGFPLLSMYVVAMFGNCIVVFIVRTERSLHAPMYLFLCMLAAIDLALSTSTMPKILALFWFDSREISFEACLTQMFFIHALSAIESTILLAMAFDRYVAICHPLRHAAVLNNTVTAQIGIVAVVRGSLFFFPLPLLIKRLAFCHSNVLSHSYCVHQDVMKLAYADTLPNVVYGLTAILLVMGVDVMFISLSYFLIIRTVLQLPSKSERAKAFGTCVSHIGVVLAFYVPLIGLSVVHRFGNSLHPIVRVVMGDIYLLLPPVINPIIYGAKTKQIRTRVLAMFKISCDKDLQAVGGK
How it was run: as §1

OR51F2 (Homo sapiens) = target: T14, OR51F2 (Homo sapiens) (UniProt Q8NH61)
T14 sequence (whole entry): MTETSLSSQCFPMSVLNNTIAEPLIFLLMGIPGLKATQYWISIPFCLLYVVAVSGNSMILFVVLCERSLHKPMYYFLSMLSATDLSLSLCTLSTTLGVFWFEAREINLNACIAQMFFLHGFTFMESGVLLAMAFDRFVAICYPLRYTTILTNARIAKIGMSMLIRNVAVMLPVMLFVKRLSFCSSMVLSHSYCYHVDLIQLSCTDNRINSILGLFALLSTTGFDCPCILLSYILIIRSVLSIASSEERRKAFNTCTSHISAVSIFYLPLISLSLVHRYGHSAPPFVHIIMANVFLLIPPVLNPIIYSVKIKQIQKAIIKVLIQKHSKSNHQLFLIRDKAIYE
How it was run: as §1

OR51G1 (Homo sapiens) = target: T15, OR51G1 (Homo sapiens) (UniProt Q8NGK1)
T15 sequence (whole entry): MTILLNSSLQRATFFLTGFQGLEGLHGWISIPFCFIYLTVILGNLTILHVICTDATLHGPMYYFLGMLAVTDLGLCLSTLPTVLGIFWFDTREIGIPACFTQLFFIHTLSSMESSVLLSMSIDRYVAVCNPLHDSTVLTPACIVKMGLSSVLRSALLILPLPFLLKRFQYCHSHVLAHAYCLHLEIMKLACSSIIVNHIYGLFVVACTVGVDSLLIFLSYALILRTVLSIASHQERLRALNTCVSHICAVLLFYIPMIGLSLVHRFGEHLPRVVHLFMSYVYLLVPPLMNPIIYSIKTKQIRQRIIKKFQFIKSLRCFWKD
How it was run: as §1

OR51G2 (Homo sapiens) = target: T16, OR51G2 (Homo sapiens) (UniProt Q8NGK0)
T16 sequence (whole entry): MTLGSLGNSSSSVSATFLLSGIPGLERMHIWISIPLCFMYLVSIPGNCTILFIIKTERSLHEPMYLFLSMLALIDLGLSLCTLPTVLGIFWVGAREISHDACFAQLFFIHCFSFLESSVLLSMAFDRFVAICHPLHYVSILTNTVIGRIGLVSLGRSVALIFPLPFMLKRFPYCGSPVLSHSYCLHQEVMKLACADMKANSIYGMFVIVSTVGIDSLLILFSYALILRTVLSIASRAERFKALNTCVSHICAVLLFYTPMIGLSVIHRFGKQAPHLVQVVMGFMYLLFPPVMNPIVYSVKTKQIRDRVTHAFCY
How it was run: as §1

OR51I1 (Homo sapiens) = target: T17, OR51I1 (Homo sapiens) (UniProt Q9H343)
T17 sequence (whole entry): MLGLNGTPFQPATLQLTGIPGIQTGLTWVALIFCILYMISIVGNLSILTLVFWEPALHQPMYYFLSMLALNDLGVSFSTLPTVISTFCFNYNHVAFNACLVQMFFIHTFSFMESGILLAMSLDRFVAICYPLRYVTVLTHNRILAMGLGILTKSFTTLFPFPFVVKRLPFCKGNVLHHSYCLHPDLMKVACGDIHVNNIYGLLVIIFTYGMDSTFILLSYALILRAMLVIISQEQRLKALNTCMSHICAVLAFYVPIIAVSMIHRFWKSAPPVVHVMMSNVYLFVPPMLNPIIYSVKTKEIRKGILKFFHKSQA
How it was run: as §1

OR51F1 (Homo sapiens) = target: T18, OR51F1 (Homo sapiens) (UniProt A6NGY5)
T18 sequence (whole entry): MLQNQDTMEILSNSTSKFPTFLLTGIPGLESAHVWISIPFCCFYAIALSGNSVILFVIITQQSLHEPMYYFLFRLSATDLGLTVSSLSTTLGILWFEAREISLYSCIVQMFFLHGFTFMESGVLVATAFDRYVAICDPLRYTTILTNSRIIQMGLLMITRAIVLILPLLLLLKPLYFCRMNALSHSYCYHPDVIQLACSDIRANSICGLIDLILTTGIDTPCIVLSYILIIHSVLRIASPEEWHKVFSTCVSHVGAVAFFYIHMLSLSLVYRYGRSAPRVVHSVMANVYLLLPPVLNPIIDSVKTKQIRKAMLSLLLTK
How it was run: as §1

OR51H1 (Homo sapiens) = OR51H1 (Homo sapiens) (UniProt Q8NH63)
Chain of OR51H1 (Homo sapiens) (Q8NH63 whole entry): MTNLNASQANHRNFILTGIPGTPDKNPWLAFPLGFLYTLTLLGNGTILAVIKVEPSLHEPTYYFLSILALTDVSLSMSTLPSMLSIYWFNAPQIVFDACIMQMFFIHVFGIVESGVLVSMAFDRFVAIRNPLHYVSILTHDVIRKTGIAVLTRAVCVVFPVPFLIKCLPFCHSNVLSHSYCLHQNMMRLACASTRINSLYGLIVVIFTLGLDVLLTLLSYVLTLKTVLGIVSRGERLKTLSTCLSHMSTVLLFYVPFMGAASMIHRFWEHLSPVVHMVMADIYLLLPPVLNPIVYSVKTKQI
How it was run: as §1

Measured: odorant receptor agonist call

CCC1OC(C)=C(O)C1=O (stereo not given)
not listed: OR51F1 (Homo sapiens) | OR51H1 (Homo sapiens)
inactive: all other assays above

CC1CCCCCCCCCCCCC(=O)C1 (stereo not given)
not listed: OR51E1 (Homo sapiens)
inactive: all other assays above
